Assay [1] concerns the target cGMP-dependent 3',5'-cyclic phosphodiesterase (Homo sapiens, UniProt O00408). The experiment in a line: Inhibition of cGMP activated human recombinant PDE2A using [3H]cAMP as substrate after 30 mins by scintillation proximity assay. The procedure, abridged: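 PDE2A (NM002599) activated with 1 µM cGMP; substrate 0.5 µM [3H]cAMP; scintillation proximity read-out at varied inhibitor concentrations with fixed enzyme amount; IC50 from two-parameter Hill model.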

The target in assay [2] is cAMP and cAMP-inhibited cGMP 3',5'-cyclic phosphodiesterase 10A (Homo sapiens, UniProt Q9Y233). The assay can be described thus: Inhibition of human recombinant PDE10A1 expressed in baculovirus infected insect SF21 cells using [3H]cAMP as substrate after 30 mins by scintillation proximity assay. The procedure, abridged: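 Cytosolic PDE10A1 from Sf21 lysate (sonication in Tris-HCl/EDTA/sucrose pH 7.4, 48000 g supernatant, stored -70°C). Assay in 50 mM Tris-HCl/5 mM MgCl2 with 0.1 µM [3H]cAMP, started by substrate, 37°C for 30 min; stopped with Ysi-SPA beads, settled 1 h, scintillation counting. Enzyme amount optimized per preparation; no-enzyme blank for non-specific activity; IC50 by two-parameter Hill model.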

For assay [3], the species on record is Homo sapiens. The assay can be described thus: Selectivity factor, ratio of IC50 for human recombinant PDE2A to IC50 for human recombinant PDE10A1.
The target of assay [4] is Dual specificity calcium/calmodulin-dependent 3',5'-cyclic nucleotide phosphodiesterase 1B (Homo sapiens, UniProt Q01064). The assay can be described thus: Inhibition of human PDE1B using [3H]cAMP as substrate after 30 mins by scintillation proximity assay. A general note: Scintillation proximity formats need no separation of bound from free tracer.
Sequence of Dual specificity calcium/calmodulin-dependent 3',5'-cyclic nucleotide phosphodiesterase 1B (Q01064 whole entry): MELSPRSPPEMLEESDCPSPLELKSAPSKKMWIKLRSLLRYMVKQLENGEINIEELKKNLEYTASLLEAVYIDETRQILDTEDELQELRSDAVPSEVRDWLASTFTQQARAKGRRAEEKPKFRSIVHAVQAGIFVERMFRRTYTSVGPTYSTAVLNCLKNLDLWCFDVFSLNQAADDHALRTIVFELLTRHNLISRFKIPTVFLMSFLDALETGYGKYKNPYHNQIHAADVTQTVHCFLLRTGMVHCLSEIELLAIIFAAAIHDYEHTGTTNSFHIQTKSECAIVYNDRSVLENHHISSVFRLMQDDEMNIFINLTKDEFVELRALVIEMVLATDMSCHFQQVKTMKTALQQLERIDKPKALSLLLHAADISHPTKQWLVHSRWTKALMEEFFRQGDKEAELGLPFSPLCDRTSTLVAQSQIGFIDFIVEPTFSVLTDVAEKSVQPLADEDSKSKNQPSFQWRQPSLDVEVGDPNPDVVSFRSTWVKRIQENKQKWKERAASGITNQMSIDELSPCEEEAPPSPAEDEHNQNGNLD
Assay [5] has as its target cGMP-inhibited 3',5'-cyclic phosphodiesterase 3A (Homo sapiens, UniProt Q14432). The assay can be described thus: Inhibition of human PDE3A using [3H]cAMP as substrate after 30 mins by scintillation proximity assay.
In assay [6] the target is 3',5'-cyclic-AMP phosphodiesterase 4A (Homo sapiens, UniProt P27815). The experiment in a line: Inhibition of human PDE4A using [3H]cAMP as substrate after 30 mins by scintillation proximity assay.
Assay [7] deals with cGMP-specific 3',5'-cyclic phosphodiesterase (Homo sapiens, UniProt O76074). The assay can be described thus: Inhibition of human PDE5A using [3H]cAMP as substrate after 30 mins by scintillation proximity assay.
Assay [8] is described as follows: Inhibition of bovine PDE6 using [3H]cAMP as substrate after 30 mins by scintillation proximity assay. Further details: species or system Bos taurus.
Assay [9] addresses 3',5'-cyclic-AMP phosphodiesterase 7B (Homo sapiens, UniProt Q9NP56). The assay can be described thus: Inhibition of human PDE7B using [3H]cAMP as substrate after 30 mins by scintillation proximity assay.
The target in assay [10] is High affinity cAMP-specific and IBMX-insensitive 3',5'-cyclic phosphodiesterase 8A (Homo sapiens, UniProt O60658). The assay can be described thus: Inhibition of human PDE8A using [3H]cAMP as substrate after 30 mins by scintillation proximity assay.
Sequence of High affinity cAMP-specific and IBMX-insensitive 3',5'-cyclic phosphodiesterase 8A (O60658 whole entry): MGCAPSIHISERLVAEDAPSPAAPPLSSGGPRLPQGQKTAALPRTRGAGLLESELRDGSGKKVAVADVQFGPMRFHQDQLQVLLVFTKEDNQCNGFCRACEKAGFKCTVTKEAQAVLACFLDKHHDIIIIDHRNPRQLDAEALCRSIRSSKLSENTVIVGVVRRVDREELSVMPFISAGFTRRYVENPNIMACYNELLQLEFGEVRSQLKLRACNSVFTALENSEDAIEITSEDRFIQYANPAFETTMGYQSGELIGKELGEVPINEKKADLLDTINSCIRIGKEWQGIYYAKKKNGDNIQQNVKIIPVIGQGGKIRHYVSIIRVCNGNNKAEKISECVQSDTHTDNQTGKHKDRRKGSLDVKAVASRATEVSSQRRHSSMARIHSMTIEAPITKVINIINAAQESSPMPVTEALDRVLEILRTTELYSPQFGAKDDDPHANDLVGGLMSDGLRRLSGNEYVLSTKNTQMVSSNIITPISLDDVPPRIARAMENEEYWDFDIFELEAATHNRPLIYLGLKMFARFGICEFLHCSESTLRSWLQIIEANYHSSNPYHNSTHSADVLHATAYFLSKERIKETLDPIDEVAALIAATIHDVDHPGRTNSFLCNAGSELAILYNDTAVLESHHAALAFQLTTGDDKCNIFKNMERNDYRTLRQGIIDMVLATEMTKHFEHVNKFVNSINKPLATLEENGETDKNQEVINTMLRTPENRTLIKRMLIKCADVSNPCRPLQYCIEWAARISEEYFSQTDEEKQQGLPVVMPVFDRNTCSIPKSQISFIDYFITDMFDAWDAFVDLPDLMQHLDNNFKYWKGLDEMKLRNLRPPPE
The target of assay [11] is High affinity cGMP-specific 3',5'-cyclic phosphodiesterase 9A (Homo sapiens, UniProt O76083). The experiment in a line: Inhibition of human PDE9A using [3H]cAMP as substrate after 30 mins by scintillation proximity assay.
Assay [12] addresses Dual 3',5'-cyclic-AMP and -GMP phosphodiesterase 11A (Homo sapiens, UniProt Q9HCR9). The assay can be described thus: Inhibition of human PDE11A using [3H]cAMP as substrate after 30 mins by scintillation proximity assay.

18 compounds from ChEMBL document CHEMBL3739392, “Development of highly potent phosphodiesterase 10A (PDE10A) inhibitors: Synthesis and in vitro evaluation of 1,8-dipyridinyl- and 1-pyridinyl-substituted imidazo[1,5-a]quinoxalines” (Eur J Med Chem, 2016) can be followed below.

For orientation: IC50 means the concentration needed to halve the response being measured.

Sequence of cGMP-inhibited 3',5'-cyclic phosphodiesterase 3A (Q14432 whole entry): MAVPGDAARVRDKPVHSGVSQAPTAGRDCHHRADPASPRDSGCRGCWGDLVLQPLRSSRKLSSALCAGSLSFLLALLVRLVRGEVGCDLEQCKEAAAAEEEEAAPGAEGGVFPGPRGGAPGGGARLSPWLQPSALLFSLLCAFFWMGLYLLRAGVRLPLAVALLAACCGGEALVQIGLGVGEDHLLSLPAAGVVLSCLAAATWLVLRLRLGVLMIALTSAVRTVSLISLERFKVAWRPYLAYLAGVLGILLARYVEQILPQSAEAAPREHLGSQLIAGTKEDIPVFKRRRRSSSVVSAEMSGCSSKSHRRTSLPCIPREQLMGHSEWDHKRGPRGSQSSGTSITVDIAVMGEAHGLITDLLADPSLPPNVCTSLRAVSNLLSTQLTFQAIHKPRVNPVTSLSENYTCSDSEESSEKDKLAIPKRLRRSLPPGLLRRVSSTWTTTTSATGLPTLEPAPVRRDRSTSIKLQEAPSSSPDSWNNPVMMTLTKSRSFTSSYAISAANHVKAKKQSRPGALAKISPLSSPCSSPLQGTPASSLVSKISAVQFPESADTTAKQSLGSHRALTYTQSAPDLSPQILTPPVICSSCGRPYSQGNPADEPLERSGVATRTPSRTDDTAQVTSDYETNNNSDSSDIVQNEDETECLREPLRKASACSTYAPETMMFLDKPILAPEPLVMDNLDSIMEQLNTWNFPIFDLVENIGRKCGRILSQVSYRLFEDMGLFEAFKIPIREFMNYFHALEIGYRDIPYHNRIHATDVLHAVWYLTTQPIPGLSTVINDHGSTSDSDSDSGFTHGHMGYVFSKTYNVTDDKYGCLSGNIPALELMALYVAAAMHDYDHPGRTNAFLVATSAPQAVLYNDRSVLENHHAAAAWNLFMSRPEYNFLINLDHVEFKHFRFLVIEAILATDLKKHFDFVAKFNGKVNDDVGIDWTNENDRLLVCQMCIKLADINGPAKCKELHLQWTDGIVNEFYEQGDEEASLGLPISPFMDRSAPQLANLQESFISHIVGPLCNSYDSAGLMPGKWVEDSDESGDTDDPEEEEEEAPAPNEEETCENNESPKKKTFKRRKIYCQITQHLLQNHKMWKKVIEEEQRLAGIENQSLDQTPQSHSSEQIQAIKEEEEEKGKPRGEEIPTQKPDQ
Sequence of 3',5'-cyclic-AMP phosphodiesterase 7B (Q9NP56 whole entry): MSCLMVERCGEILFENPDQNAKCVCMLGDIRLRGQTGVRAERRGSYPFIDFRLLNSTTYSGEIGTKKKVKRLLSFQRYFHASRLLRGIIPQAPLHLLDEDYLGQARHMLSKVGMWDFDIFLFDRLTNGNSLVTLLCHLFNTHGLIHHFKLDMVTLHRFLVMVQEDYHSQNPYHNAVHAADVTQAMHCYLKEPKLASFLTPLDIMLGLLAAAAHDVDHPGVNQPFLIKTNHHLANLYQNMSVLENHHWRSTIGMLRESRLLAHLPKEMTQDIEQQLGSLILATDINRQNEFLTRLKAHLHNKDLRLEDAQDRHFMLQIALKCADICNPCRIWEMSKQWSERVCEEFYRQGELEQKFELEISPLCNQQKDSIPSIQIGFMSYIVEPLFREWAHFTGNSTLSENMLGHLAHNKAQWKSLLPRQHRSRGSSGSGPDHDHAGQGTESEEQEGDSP
Sequence of Dual 3',5'-cyclic-AMP and -GMP phosphodiesterase 11A (Q9HCR9 whole entry): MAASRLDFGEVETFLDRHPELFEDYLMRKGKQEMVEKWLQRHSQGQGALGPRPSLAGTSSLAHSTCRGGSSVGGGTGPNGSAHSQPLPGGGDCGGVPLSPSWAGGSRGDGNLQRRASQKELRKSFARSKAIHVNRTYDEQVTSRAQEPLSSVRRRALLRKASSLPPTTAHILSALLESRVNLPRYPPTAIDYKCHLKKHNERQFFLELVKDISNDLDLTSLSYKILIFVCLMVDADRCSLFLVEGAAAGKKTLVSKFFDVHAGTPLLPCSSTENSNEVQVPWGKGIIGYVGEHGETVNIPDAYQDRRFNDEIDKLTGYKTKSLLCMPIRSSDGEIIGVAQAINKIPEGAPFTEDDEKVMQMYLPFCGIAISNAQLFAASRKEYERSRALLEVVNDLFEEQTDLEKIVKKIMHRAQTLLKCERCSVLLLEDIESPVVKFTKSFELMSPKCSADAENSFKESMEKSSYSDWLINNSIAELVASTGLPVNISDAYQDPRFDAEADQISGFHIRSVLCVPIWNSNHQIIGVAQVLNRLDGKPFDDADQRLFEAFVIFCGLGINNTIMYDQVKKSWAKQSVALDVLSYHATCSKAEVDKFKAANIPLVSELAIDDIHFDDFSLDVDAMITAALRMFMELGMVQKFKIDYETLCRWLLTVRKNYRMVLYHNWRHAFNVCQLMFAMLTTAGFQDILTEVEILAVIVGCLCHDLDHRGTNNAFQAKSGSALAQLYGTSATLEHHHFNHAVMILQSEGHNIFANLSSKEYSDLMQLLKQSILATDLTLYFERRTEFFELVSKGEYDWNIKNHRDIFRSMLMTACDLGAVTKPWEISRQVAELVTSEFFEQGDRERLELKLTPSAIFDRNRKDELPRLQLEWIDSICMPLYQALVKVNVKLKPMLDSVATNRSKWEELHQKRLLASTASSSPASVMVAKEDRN
Sequence of cGMP-dependent 3',5'-cyclic phosphodiesterase (O00408 whole entry): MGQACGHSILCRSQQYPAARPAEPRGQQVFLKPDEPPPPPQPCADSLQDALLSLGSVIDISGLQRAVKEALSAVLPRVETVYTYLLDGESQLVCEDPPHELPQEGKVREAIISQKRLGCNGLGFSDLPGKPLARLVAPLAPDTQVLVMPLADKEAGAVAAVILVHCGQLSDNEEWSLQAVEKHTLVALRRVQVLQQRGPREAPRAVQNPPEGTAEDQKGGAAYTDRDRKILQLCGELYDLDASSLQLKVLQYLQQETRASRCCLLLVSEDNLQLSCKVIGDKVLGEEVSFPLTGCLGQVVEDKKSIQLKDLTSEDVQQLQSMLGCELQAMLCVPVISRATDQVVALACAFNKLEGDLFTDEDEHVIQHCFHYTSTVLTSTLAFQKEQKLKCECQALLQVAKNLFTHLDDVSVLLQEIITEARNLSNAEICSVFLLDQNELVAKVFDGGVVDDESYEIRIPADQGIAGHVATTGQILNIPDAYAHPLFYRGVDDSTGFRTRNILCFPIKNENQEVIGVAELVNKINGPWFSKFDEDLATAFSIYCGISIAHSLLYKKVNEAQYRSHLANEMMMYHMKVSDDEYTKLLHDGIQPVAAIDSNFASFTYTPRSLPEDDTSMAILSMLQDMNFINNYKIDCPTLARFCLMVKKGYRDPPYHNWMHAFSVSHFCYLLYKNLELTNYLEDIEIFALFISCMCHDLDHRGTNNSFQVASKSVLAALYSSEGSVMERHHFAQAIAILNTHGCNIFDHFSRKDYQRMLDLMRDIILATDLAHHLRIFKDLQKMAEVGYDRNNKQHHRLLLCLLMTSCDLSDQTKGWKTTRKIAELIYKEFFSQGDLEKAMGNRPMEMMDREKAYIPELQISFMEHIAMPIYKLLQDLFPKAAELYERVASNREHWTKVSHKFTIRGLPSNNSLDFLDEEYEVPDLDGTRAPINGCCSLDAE

Regarding `COc1cc(-c2cccnc2)cc2c1nc(C)c1c(C)nc(-c3ccc(F)nc3)n12`, the IC50 is 78.6 nM in [1]; 0.87 nM in assay [2]; more than 1000 nM in assay [4]; more than 1000 nM in assay [5]; more than 1000 nM in assay [6]; 228 nM in assay [7]. Moreover, the IC50 was 559 nM in [8]; more than 1000 nM in assay [9]; more than 1000 nM in assay [10]; more than 1000 nM in [11]; 395 nM in [12]. In assay [3], the Ratio IC50 stood at 90.

As to `COc1cc(C#N)cc2c1nc(C)c1c(C)nc(-c3cccnc3F)n12`, the IC50 in [1] came to 98.6 nM; in assay [2] it was 1.69 nM. The Ratio IC50 in [3] came to 58.

As for `COc1cc(-c2ccc(F)nc2)cc2c1nc(C)c1c(C)nc(-c3cccnc3)n12`, the IC50 is 29.2 nM in assay [1]; 0.33 nM in [2]; more than 1000 nM in assay [4]; more than 1000 nM in [5]; more than 1000 nM in [6]; 279 nM in [7]. The IC50 in [8] is 631 nM; in assay [9], more than 1000 nM; in assay [10], more than 1000 nM; in assay [11], more than 1000 nM; in [12] it was 286 nM. The Ratio IC50 in assay [3] turned out to be 88.

Regarding `COc1cc(-c2ccc(F)nc2)cc2c1nc(C)c1c(C)nc(Br)n12`, the IC50 was more than 1000 nM in [1] and 10.3 nM in assay [2]. Moreover, the Ratio IC50 in assay [3] is more than 97.

Take `COc1cc(-c2ccc(F)nc2)cc2c1nc(C)c1c(C)nc(-c3ccncc3)n12`: the IC50 in assay [1] was 65.7 nM; in assay [2], 0.41 nM; in assay [4] it was more than 1000 nM; in [5], more than 1000 nM; in assay [6], 841 nM; in [7] it was 201 nM. Besides, the IC50 in assay [8], in assay [9], in assay [10], in assay [11] and in [12] was more than 1000 nM in each case. In addition, in assay [3], the Ratio IC50 was determined as 160.

As to `COc1cc(-c2cccnc2)cc2c1nc(C)c1c(C)nc(-c3cccnc3)n12`, the IC50 was 10.9 nM in assay [1]; 0.11 nM in [2]; more than 1000 nM in assay [4]; more than 1000 nM in assay [5]; 1000 nM in assay [6]; 232 nM in [7]. Also, the IC50 in [8] was 425 nM; in assay [9], more than 1000 nM; in [10], more than 1000 nM; in [11] it was more than 1000 nM; in [12] it was 286 nM. Also, the Ratio IC50 in assay [3] was 99.

Take `COc1cc(Br)cc2c1nc(C)c1c(C)nc(-c3ccnc(F)c3)n12`: the IC50 was more than 1000 nM in assay [1] and 3.18 nM in assay [2]. In addition, in [3], the Ratio IC50 is more than 312.

Take `COc1cc(Br)cc2c1nc(C)c1c(C)nc(-c3cccnc3F)n12`: the IC50 in assay [1] was 23.9 nM; in [2], 0.12 nM; in [4], more than 1000 nM; in assay [5], more than 1000 nM; in assay [6] it was more than 1000 nM; in assay [7], 606 nM. For the same compound, the IC50 in [8] was 432 nM; in [9], more than 1000 nM; in [10] it was more than 1000 nM; in assay [11] it was more than 1000 nM; in assay [12], 494 nM. Further, the Ratio IC50 in assay [3] was found to be 199.

As to `COc1cc(-c2ccc(F)nc2)cc2c1nc(C)c1c(C)ncn12`, the IC50 is more than 1000 nM in assay [1] and 26.3 nM in [2]. Also, the Ratio IC50 in assay [3] is more than 38.

As to `COc1cc(-c2cccnc2)cc2c1nc(C)c1c(C)nc(-c3cccnc3F)n12`, the IC50 in assay [1] was 3.49 nM; in assay [2] it was 0.037 nM; in [4], more than 1000 nM; in assay [5], more than 1000 nM; in assay [6] it was less than 1000 nM; in [7] it was 91.6 nM. In addition, the IC50 was 177 nM in assay [8]; more than 1000 nM in assay [9]; more than 1000 nM in assay [10]; more than 1000 nM in assay [11]; 457 nM in assay [12]. In assay [3], the Ratio IC50 is 94.

For the compound `COc1cc(C#N)cc2c1nc(C)c1c(C)nc(-c3ccc(F)nc3)n12`, the IC50 in assay [1] is more than 1000 nM; in [2] it was 20.4 nM. Also, the Ratio IC50 in [3] is more than 49.

Turning to `COc1cc(-c2cccnc2)cc2c1nc(C)c1c(C)nc(-c3ccnc(F)c3)n12`, the IC50 in assay [1] was determined as 46.8 nM; in assay [2], 0.46 nM. The Ratio IC50 in assay [3] was determined as 102.

Take `COc1cc(-c2ccncc2)cc2c1nc(C)c1c(C)nc(-c3ccc(F)nc3)n12`: the IC50 in [1] is 162 nM; in assay [2], 0.99 nM; in assay [4], more than 1000 nM; in [5] it was more than 1000 nM; in [6], more than 1000 nM; in [7] it was 195 nM. The IC50 is 585 nM in [8]; less than 1000 nM in assay [9]; more than 1000 nM in assay [10]; more than 1000 nM in [11]; 413 nM in [12]. Moreover, in assay [3], the Ratio IC50 is 164.

For `COc1cc2ncnc(N3CC[C@@H](Oc4cnc5ccccc5n4)C3)c2cc1OC`, in [2], the IC50 amounted to 16 nM.

With `COc1cc(-c2ccc(F)nc2)cc2c1nc(C)c1c(C)nc(-c3ccc(F)nc3)n12`, the IC50 in [1] is 395 nM; in [2] it was 3.3 nM; in assay [4] it was more than 1000 nM; in assay [5] it was more than 1000 nM; in assay [6], more than 1000 nM; in assay [7] it was more than 1000 nM. Moreover, the IC50 in assay [8], in assay [9], in assay [10], in assay [11] and in [12] was more than 1000 nM in each case. Moreover, the Ratio IC50 in assay [3] was determined as 120.

On to `COc1cc(-c2cccnc2F)cc2c1nc(C)c1c(C)nc(-c3cccnc3F)n12`, for which the concentration for half-maximal inhibition (IC50) in [1] worked out at 2.06 nM; in [2], 0.048 nM. Also, in [3], the Ratio IC50 amounted to 43.

Consider `COc1cc(Br)cc2c1nc(C)c1c(C)nc(-c3ccc(F)nc3)n12`, for which the IC50 was more than 1000 nM in [1]; 2.95 nM in [2]; more than 1000 nM in [4]; more than 1000 nM in [5]; more than 1000 nM in assay [6]; more than 1000 nM in assay [7]. Also, the half-maximal inhibitory concentration (IC50) in assay [8], in [9], in [10], in [11] and in assay [12] was more than 1000 nM each time. Moreover, the Ratio IC50 in assay [3] was more than 339.

Consider `COc1cc(-c2ccnc(F)c2)cc2c1nc(C)c1c(C)nc(-c3ccnc(F)c3)n12`, for which the concentration for half-maximal inhibition (IC50) was 481 nM in assay [1] and 1.57 nM in assay [2]. The Ratio IC50 in assay [3] was found to be 306.
